Activity calls are given as the source filed them. The rule behind the calls is not given here. Bounds are passed on as bounds.

Experiment [1] has as its target T1, Ectonucleotide pyrophosphatase/phosphodiesterase family member 1 (Homo sapiens) (UniProt P22413).
T1 sequence (whole entry): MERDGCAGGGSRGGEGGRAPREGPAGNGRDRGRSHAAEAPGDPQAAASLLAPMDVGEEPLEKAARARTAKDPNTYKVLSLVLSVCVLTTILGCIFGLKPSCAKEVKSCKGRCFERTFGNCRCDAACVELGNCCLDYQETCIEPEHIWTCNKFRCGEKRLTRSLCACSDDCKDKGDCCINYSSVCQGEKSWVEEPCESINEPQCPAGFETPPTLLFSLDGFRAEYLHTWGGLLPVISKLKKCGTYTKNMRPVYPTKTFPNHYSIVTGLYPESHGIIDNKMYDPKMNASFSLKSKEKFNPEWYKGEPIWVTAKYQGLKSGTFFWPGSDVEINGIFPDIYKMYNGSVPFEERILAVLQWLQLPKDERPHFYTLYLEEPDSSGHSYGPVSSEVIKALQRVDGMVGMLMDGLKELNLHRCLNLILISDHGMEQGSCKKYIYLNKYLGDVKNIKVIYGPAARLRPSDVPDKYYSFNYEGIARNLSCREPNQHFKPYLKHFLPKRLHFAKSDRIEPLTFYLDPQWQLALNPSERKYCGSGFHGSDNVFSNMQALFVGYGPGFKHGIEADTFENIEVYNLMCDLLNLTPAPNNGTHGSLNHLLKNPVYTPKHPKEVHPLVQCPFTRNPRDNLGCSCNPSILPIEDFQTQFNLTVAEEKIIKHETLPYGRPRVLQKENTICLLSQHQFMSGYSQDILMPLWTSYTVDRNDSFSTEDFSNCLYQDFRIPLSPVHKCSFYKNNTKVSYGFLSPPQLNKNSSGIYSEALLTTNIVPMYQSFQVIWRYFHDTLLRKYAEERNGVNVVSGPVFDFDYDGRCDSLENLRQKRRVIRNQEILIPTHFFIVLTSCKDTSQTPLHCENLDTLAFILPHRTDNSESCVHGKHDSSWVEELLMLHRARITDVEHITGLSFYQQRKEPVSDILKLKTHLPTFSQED
The experiment is described as follows: Activity of human NPP1 expressed in human 293T cells assessed as drug hydrolysis at 100 uM after 20 mins by reverse-phase HPLC relative to p-nitrophenyl-thymidine-5-monophosphate. It is filed as cell-based. On the set-up: scale not given: the % may be the effect or the level left. An outline of the steps: (§1)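 Crude extract of 293T cells transfected with human NPP1 or NPP3, pre-incubated 3 min at 37 °C in 1 mM CaCl2, 140 mM NaCl, 5 mM KCl, 50 mM Tris pH 8.5. Substrate at 100 µM final for 20 min, stopped in ice-cold perchloric acid and neutralized with KOH. Loss of analogue quantified by reverse-phase HPLC with ion-pair phosphate mobile phase pH 7.0. pnp-TMP (p-nitrophenol at 410 nm) served as the 100% reference.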

Experiment [2] concerns the target P2Y purinoceptor 2 (Homo sapiens, UniProt P41231). The experiment is described as follows: Antagonist activity at human P2Y2 receptor expressed in human 1321N1 cells assessed as inhibition of UTP-induced increase in intracellular calcium concentration by dual-excitation spectrofluorimetric analysis. Type of experiment: functional, cell-based. An outline of the steps:
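Fura-2-loaded suspensions of stably transfected 1321N1 cells were assayed at 37 °C in HEPES-buffered saline pH 7.4 with 1 mM Ca2+ and Mg2+. […] [Ca2+]i was read by dual-excitation spectrofluorometry.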
Background: Calcium assays in cells follow changes in intracellular calcium, usually with a dye or a luminescent sensor.

Experiment [3] deals with T2, Ectonucleotide pyrophosphatase/phosphodiesterase family member 3 (Homo sapiens) (UniProt O14638).
T2 sequence (whole entry): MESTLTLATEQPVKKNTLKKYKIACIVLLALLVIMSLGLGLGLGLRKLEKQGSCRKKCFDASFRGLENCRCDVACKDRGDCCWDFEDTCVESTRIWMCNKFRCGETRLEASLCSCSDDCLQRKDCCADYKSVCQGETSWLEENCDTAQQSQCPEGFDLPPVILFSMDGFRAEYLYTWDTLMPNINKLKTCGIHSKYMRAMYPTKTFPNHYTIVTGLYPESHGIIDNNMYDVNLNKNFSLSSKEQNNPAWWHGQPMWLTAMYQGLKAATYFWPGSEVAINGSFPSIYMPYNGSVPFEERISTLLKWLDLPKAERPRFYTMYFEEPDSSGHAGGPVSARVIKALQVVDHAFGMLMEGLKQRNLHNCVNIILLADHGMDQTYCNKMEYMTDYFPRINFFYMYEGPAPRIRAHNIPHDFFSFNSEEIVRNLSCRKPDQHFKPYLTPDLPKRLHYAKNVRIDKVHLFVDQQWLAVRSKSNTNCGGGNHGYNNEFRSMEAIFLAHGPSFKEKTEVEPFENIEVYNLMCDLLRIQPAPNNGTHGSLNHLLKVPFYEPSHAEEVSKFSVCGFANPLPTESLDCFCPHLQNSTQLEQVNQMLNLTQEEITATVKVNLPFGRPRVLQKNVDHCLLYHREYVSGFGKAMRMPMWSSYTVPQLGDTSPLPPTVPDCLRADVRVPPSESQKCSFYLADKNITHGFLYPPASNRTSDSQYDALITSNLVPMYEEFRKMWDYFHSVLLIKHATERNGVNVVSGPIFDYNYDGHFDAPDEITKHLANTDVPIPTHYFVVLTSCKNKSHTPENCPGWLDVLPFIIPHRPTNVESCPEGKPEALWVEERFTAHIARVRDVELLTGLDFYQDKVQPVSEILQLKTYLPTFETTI
The experiment is described as follows: Activity of human NPP3 expressed in human 293T cells assessed as drug hydrolysis at 100 uM after 20 mins by reverse-phase HPLC relative to p-nitrophenyl-thymidine-5-monophosphate. It is filed as cell-based. On the set-up: scale not given: the % may be the effect or the level left. In outline: as §1

In experiment [4] the target is T3, Ectonucleoside triphosphate diphosphohydrolase 1 (Homo sapiens) (UniProt P49961).
T3 sequence (whole entry): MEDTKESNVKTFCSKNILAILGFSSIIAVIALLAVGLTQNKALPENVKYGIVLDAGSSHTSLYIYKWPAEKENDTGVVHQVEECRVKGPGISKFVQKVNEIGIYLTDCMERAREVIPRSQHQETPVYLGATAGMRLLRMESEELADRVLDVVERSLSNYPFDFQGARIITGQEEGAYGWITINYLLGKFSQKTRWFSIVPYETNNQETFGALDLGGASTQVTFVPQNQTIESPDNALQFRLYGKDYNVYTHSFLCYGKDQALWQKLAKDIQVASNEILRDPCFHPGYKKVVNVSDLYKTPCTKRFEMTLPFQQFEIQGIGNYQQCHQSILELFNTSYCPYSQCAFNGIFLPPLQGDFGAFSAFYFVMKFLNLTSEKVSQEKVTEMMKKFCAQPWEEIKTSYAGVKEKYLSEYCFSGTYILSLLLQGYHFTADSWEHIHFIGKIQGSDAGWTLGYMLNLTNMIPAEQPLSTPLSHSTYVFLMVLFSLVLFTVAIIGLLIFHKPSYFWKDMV
The experiment is described as follows: Activity of human NTPDase 1 expressed in human 293T cells assessed as drug hydrolysis at 100 uM after 20 mins relative to ATP. Type of experiment: cell-based. On the set-up: scale not given: the % may be the effect or the level left. In outline: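 Human NTPDase1, 2, 3 or 8 in crude extracts of transfected 293T cells, pre-incubated 3 min at 37 °C in Tris-Ringer buffer pH 7.4. […] Untransfected-cell extract activity subtracted.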

Chain of P2Y purinoceptor 2 (P41231 whole entry): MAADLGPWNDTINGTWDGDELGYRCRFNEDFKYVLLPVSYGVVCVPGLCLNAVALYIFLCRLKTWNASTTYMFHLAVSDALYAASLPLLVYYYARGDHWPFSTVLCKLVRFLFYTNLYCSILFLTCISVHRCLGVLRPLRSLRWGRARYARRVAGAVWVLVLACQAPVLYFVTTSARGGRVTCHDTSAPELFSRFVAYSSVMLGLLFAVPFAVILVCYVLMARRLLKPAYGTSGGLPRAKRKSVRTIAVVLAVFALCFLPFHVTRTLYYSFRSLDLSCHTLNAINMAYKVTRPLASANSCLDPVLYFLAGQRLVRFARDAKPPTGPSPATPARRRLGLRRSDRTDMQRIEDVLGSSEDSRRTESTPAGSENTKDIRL

Consider `CSc1nc(N)c2ncn([C@@H]3O[C@H](COP(=O)(O)OP(=O)(O)CP(=O)(O)O)[C@@H](O)[C@H]3O)c2n1`, for which the Activity was found to be 23% in experiment [1], 10% in experiment [3] and 8% in experiment [4]. Besides, the result in experiment [2] was inactive.
With `BP(=O)(OC[C@H]1O[C@@H](n2cnc3c(N)ncnc32)[C@H](O)[C@@H]1O)OP(=O)(O)CP(=O)(O)O` (stereo not given in full), the Activity in experiment [1] turned out to be 0%; in experiment [3] it was 0%; in experiment [4] it was 1%. For the same compound, in experiment [2], the result was inactive.
Take `BP(=O)(OC[C@H]1O[C@@H](n2cnc3c(N)nc(SC)nc32)[C@H](O)[C@@H]1O)OP(=O)(O)CP(=O)(O)O` (single isomer, unassigned; diastereomer A): the Activity in experiment [1] is 0%; in experiment [3], 9.9%; in experiment [4] it was less than 1%. Besides, the outcome in experiment [2] was inactive.
With `BP(=O)(OC[C@H]1O[C@@H](n2cnc3c(N)nc(SC)nc32)[C@H](O)[C@@H]1O)OP(=O)(O)CP(=O)(O)O` (single isomer, unassigned; diastereomer B), the Activity in experiment [1] is less than 1%; in experiment [3], 0%; in experiment [4], less than 1%. Moreover, the outcome in experiment [2] was inactive.
`BP(=O)(OC[C@H]1O[C@@H](n2cnc3c(N)ncnc32)[C@H](O)[C@@H]1O)OP(=O)(O)CP(=O)(O)O` (single isomer, unassigned; diastereomer B): the Activity in experiment [1] was 4%; in experiment [3], 3%; in experiment [4], 0%. Also, in experiment [2], the outcome was inactive.
